Assay results reported in ChEMBL document CHEMBL4138314, “Synthesis and Evaluation of N-Phenyl-3-sulfamoyl-benzamide Derivatives as Capsid Assembly Modulators Inhibiting Hepatitis B Virus (HBV)” (J Med Chem, 2018).
Active and inactive are the calls of the source. The calls are words filed in the database; no cut-off is given here.

What was measured:
HBV genotype D [1] = assay: Antiviral activity against HBV genotype D infected in primary human hepatocytes assessed as inhibition of viral DNA level by qPCR analysis; format: functional, organism-based; settings: Hepatitis B virus
Outline: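 Primary human hepatocytes isolated from naive chimeric mice with humanized liver and infected with HBV genotype D; HBV DNA in culture supernatant quantified by qPCR to derive EC50.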

[2] = Half life in C57BL/6 mouse at 50 mg/kg, po by LC-MS/MS analysis; format: ADME, organism-based; settings: in vivo
Outline: (§1)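 Single-dose PK in C57BL/6 mice after intravenous or oral dosing, with oral doses of 10 and 50 mg/kg; plasma clearance and volume of distribution taken from the i.v. arm.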

[3] = Tmax in humanized mouse at 200 mg/kg, sc measured on day 1 post dose by LC-MS/MS analysis; format: ADME, organism-based; settings: in vivo
[4] = Oral bioavailability in C57BL/6 mouse at 50 mg/kg by LC-MS/MS analysis; format: ADME, organism-based; settings: in vivo
Outline: (§2)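 Single-dose PK in C57BL/6 mice given compound intravenously and orally, with oral doses of 10 and 50 mg/kg. Plasma clearance, volume of distribution and oral bioavailability were derived from the plasma profiles.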

[5] = AUC (0 to 24 hrs) in humanized mouse at 200 mg/kg, sc for 8 days measured on day 8 post last dose by LC-MS/MS analysis; format: ADME, organism-based; design: time < 24 hr, dose 200 mg/kg, route subcutaneous; settings: in vivo
[6] = Oral bioavailability in C57BL/6 mouse at 10 mg/kg by LC-MS/MS analysis; format: ADME, organism-based; settings: in vivo; outline: as §2
[7] = AUC (0 to last) in C57BL/6 mouse at 2.5 mg/kg, iv by LC-MS/MS analysis; format: ADME, organism-based; design: dose 2.5 mg/kg, route intravenous, time 0 - last; settings: in vivo
[8] = Volume of distribution at steady state in C57BL/6 mouse at 2.5 mg/kg, iv by LC-MS/MS analysis; format: ADME, organism-based; settings: in vivo, read-out: Vdss
[9] = Inhibition of sodium channel (unknown origin); design: species or system Homo sapiens
[10] = Cmax in C57BL/6 mouse at 10 mg/kg, po by LC-MS/MS analysis; format: ADME, organism-based; design: dose 10 mg/kg, route oral; settings: in vivo
[11] = Cmax in humanized mouse at 200 mg/kg, sc for 8 days measured on day 8 post last dose by LC-MS/MS analysis; format: ADME, organism-based; design: dose 200 mg/kg, route subcutaneous; settings: in vivo
[12] = Half life in humanized mouse at 50 mg/kg, sc measured on day 1 post dose by LC-MS/MS analysis; format: ADME, organism-based; settings: in vivo
[13] = AUC (0 to 24 hrs) in humanized mouse at 200 mg/kg, sc measured on day 1 post dose by LC-MS/MS analysis; format: ADME, organism-based; design: dose 200 mg/kg, time < 24 hr, route subcutaneous; settings: in vivo
Hepatitis B virus = assay: Antiviral activity against Hepatitis B virus infected in human HepG2.117 cells assessed as inhibition of viral DNA level after 3 days by real time PCR; format: functional, organism-based; settings: HepG2.117, 72 h
[14] = Unbound fraction in mouse plasma; format: ADME, cell-free
[15] = AUC (0 to last) in C57BL/6 mouse at 10 mg/kg, po by LC-MS/MS analysis; format: ADME, organism-based; design: dose 10 mg/kg, time 0 - last, route oral; settings: in vivo; outline: as §1
[16] = AUC (0 to 8 hrs) in humanized mouse at 50 mg/kg, sc measured on day 1 post dose by LC-MS/MS analysis; format: ADME, organism-based; design: dose 50 mg/kg, time < 8 hr, route subcutaneous; settings: in vivo
[17] = Tmax in C57BL/6 mouse at 50 mg/kg, sc by LC-MS/MS analysis; format: ADME, organism-based; settings: in vivo
Outline: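 C57BL/6 mice dosed subcutaneously at 50 mg/kg to bypass first-pass metabolism; plasma and liver levels sampled 24 h after dosing.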

[18] = target: Core antigen (Hepatitis B virus) (UniProt Q03732); assay: Induction of HBV Maleimidyl BoDIPY-FL-labeled capsid Cp*150 mutant aggregation incubated for 30 mins measured every 10 secs for 30 mins by fluorescence quenching assay
[19] = target: T1, 5-hydroxytryptamine receptor 2B (Homo sapiens, UniProt P41595); assay: Agonist activity at 5-HT2B (unknown origin); format: functional
[20] = Drug metabolism in human primary hepatocytes assessed as cleavage of N-phenylamide; format: ADME, cell-based, Hepatocyte
Outline: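 Compound incubated with primary hepatocytes and checked for cleavage of the N-phenylamide bond.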

HBV genotype D [21] = assay: Antiviral activity against HBV genotype D infected in human HepG2.2.15 cells assessed as inhibition of viral DNA level treated twice for 3 days measured after 6 days by real time PCR; format: functional, organism-based; settings: Hepatitis B virus
[22] = target: T1, 5-hydroxytryptamine receptor 2B; assay: Antagonist activity at 5-HT2B (unknown origin) at 10 uM; format: functional
Outline: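 Receptor/ion channel/transporter panel of 80 targets screened at 10 µM, giving percent effect at 5-HT2B; follow-up 5-HT2B functional testing in agonist and antagonist modes, with antagonist IC50 determined.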

[23] = Unbound fraction in human plasma; format: ADME, cell-free
[24] = Half life in C57BL/6 mouse at 10 mg/kg, po by LC-MS/MS analysis; format: ADME, organism-based; settings: in vivo; outline: as §1
[25] = Half life in humanized mouse at 200 mg/kg, sc measured on day 1 post dose by LC-MS/MS analysis; format: ADME, organism-based; settings: in vivo
[26] = Half life in humanized mouse at 200 mg/kg, sc for 8 days measured on day 8 post last dose by LC-MS/MS analysis; format: ADME, organism-based; settings: in vivo
[27] = AUC (0 to infinity) in humanized mouse at 50 mg/kg, sc measured on day 1 post dose by LC-MS/MS analysis; format: ADME, organism-based; design: dose 50 mg/kg, time infinity, route subcutaneous; settings: in vivo
[28] = Clearance in C57BL/6 mouse at 2.5 mg/kg, iv by LC-MS/MS analysis; format: ADME, organism-based; settings: in vivo; outline: as §1
[29] = Cmax in humanized mouse at 50 mg/kg, sc measured on day 1 post dose by LC-MS/MS analysis; format: ADME, organism-based; design: dose 50 mg/kg, route subcutaneous; settings: in vivo
[30] = Cmax in humanized mouse at 200 mg/kg, sc measured on day 1 post dose by LC-MS/MS analysis; format: ADME, organism-based; design: dose 200 mg/kg, route subcutaneous; settings: in vivo
HepG2 = assay: Cytotoxicity against human HepG2 cells after 4 to 6 days by resazurin assay; format: cell-based; settings: hepg2
HBV genotype D [31] = assay: Antiviral activity against HBV genotype D infected in chimeric mouse with humanized liver assessed as reduction in HBsAg level at 200 mg/kg, sc qd for 28 days; format: functional, organism-based; settings: hepatitis B virus genotype D
Outline: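 HBV genotype D-infected humanized-liver chimeric mice (≥70% human hepatocyte replacement) were dosed once daily for 28 days at 200 mg/kg s.c., with oral saline and oral entecavir 0.03 mg/kg as controls. Serum HBeAg and HBsAg were followed over the study.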

[32] = Cmax in humanized mouse at 50 mg/kg, sc for 8 days measured on day 8 post last dose by LC-MS/MS analysis; format: ADME, organism-based; design: dose 50 mg/kg, route subcutaneous; settings: in vivo
[33] = Tmax in humanized mouse at 200 mg/kg, sc for 8 days measured on day 8 post last dose by LC-MS/MS analysis; format: ADME, organism-based; settings: in vivo
[34] = Half life in C57BL/6 mouse at 2.5 mg/kg, iv by LC-MS/MS analysis; format: ADME, organism-based; settings: in vivo; outline: as §1
[35] = Plasma concentration in humanized mouse at 200 mg/kg, sc after 24 hrs by LC-MS/MS analysis; format: ADME, organism-based
[36] = Tmax in C57BL/6 mouse at 50 mg/kg, po by LC-MS/MS analysis; format: ADME, organism-based; settings: in vivo; outline: as §2
[37] = Inhibition of calcium channel (unknown origin); design: species or system Homo sapiens
[38] = Drug metabolism in human liver microsomes at 1 uM after 15 mins by LC-MS/MS analysis; format: ADME, microsome; settings: read-out: Drug metabolism
Outline: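 Compound incubated 15 min with human or mouse liver microsomes; stability expressed as percent turnover (metabolised) at 15 min.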

T1 sequence (P41595 whole entry): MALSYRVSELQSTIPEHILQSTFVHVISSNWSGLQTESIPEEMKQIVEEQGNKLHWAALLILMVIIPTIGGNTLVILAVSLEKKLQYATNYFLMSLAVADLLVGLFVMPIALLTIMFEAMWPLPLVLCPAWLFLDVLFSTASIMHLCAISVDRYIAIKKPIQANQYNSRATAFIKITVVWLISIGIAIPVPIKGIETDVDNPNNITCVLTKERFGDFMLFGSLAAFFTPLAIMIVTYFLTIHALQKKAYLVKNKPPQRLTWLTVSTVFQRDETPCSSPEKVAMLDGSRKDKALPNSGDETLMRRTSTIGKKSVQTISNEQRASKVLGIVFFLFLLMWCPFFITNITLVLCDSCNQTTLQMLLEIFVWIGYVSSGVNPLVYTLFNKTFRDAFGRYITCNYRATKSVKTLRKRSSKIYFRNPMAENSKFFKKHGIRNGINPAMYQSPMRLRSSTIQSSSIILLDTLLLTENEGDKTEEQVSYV
Sequence of Core antigen (Hepatitis B virus) (Q03732 as listed by the source): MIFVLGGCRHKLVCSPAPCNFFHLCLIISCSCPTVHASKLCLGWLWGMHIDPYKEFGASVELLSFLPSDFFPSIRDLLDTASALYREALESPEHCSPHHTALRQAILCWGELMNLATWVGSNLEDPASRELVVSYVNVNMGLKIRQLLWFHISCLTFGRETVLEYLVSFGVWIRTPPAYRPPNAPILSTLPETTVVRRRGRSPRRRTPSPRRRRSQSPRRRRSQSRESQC

With `Cc1cc(NC(=O)c2cccc(S(=O)(=O)N[C@H]3CCOC3)c2)ccc1F` the EC50 (HBV genotype D [1]) was 0.2 µM, the half-life [2] was 2.4 h and the Tmax [3] was 0.8 h. The bioavailability [4] was 66%, the AUC at 24 h [5] was 86.9 µg·h/mL and the bioavailability [6] was 40%. For the same compound, the AUC(0-t) [7] was 1.24 µg·h/mL, the Vd [8] was 1.3 L/kg and the IC50 [9] was over 10 µM. For the same compound, the Cmax [10] was 1.94 µg/mL, the Cmax [11] was 7.7 µg/mL and the half-life [12] was 1.1 h. It also gave an AUC(0-t) at 24 h [13] of 12 µg·h/mL, an EC50 (Hepatitis B virus) of 0.43 µM and a fraction unbound [14] of 0.126. The AUC(0-t) [15] was 1.99 µg·h/mL, the AUC(0-t) at 8 h [16] was 4.75 µg·h/mL and the Tmax [17] was 1 h. For the same compound, the Activity [18] was “Active”, the Activity [19] was “inactive” and the Drug metabolism [20] was “Metabolite_Notdetected”. It also gave an EC50 (HBV genotype D [21]) of 0.12 µM, an inhibition [22] of 71% and a fraction unbound [23] of 0.081. The half-life [24] was 1.1 h, the half-life [25] was 5.6 h and the half-life [26] was 12.1 h. The AUC(0-inf) [27] was 4.78 µg·h/mL, the clearance [28] was 2.04 L/h/kg and the Cmax [29] was 2.19 µg/mL. The Cmax [30] was 2.11 µg/mL, the EC20 (HepG2) was 10 to 30 µM and the Activity (HBV genotype D [31]) was “inactive”. The Cmax [32] was 4.38 µg/mL, the Tmax [33] was 1 h and the half-life [34] was 0.42 h. The concentration at 24 h [35] was 1.82 µg/mL, the Tmax [36] was 0.7 h and the IC50 [37] was over 10 µM. For the same compound, the metabolised at 0.25 h, 1 µM [38] was 26%.
